Assay results as given in ChEMBL document CHEMBL3352499, “One pot three components microwave assisted and conventional synthesis of new 3-(4-chloro-2-hydroxyphenyl)-2-(substituted) thiazolidin-4-one as antimicrobial agents” (Bioorg Med Chem Lett, 2014).
≈ marks a conversion by molar mass, not a printed value.

What was measured:
[1] = system: Bacillus subtilis; assay: Antimicrobial activity against Bacillus subtilis NCIM-2063 after 20 hrs by two fold serial macrodilution technique; assay type: functional; details: NCIM-2063, 20 h
Method in brief: (§1)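 Serial macrodilution in 96-well microtiter plates. Compounds were dissolved in saline (0.8% NaCl) containing 5% DMSO, and strains were incubated with a range of concentrations for 20 h at 37 °C on a rotary shaker (160 rpm). MIC was the lowest concentration without growth. Runs were in triplicate, with the mean taken. The negative control was 5% DMSO.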

[2] = system: Bacillus subtilis; assay: Bactericidal activity against Bacillus subtilis NCIM-2063 after 72 hrs by two fold serial macrodilution technique; assay type: functional; details: NCIM-2063, 72 h
Method in brief: (§2)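 Serial subcultivation followed 72 h of exposure to compounds dissolved in saline containing 5% DMSO. MBC/MFC was the lowest concentration with no visible growth, taken as 99.5% killing of the original inoculum. Runs were in triplicate, with the mean reading used.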

[3] = system: Staphylococcus aureus; assay: Antimicrobial activity against Staphylococcus aureus NCIM-2901 after 20 hrs by two fold serial macrodilution technique; assay type: functional; details: NCIM-2901, 20 h; method in brief: as §1
[4] = system: Staphylococcus aureus; assay: Bactericidal activity against Staphylococcus aureus NCIM-2901 after 72 hrs by two fold serial macrodilution technique; assay type: functional; details: NCIM-2901, 72 h; method in brief: as §2
[5] = system: Escherichia coli; assay: Antimicrobial activity against Escherichia coli NCIM-2256 after 20 hrs by two fold serial macrodilution technique; assay type: functional; details: NCIM-2256, 20 h; method in brief: as §1
[6] = system: Escherichia coli; assay: Bactericidal activity against Escherichia coli NCIM-2256 after 72 hrs by two fold serial macrodilution technique; assay type: functional; details: NCIM-2256, 72 h; method in brief: as §2
[7] = system: Salmonella typhimurium; assay: Antimicrobial activity against […] after 20 hrs by two fold serial macrodilution technique; assay type: functional, Salmonella enterica subsp. enterica serovar Typhimurium; details: Salmonella enterica; method in brief: as §1
[8] = system: Salmonella typhimurium; assay: Bactericidal activity against […] after 72 hrs by two fold serial macrodilution technique; assay type: functional, Salmonella enterica subsp. enterica serovar Typhimurium; details: Salmonella enterica; method in brief: as §2
[9] = system: Candida albicans; assay: Antimicrobial activity against Candida albicans NCIM-3471 after 20 hrs by two fold serial macrodilution technique; assay type: functional; details: NCIM-3471, 20 h
[10] = system: Candida albicans; assay: Fungicidal activity against Candida albicans NCIM-3471 after 48 to 72 hrs by two fold serial macrodilution technique; assay type: functional; method in brief: as §2
[11] = system: Aspergillus flavus; assay: Antimicrobial activity against Aspergillus flavus NCIM-539 after 20 hrs by two fold serial macrodilution technique; assay type: functional; details: NCIM-539, 20 h
[12] = system: Aspergillus flavus; assay: Fungicidal activity against Aspergillus flavus NCIM-539 after 48 to 72 hrs by two fold serial macrodilution technique; assay type: functional; method in brief: as §2
[13] = system: Aspergillus niger; assay: Antimicrobial activity against Aspergillus niger NCIM-1196 after 20 hrs by two fold serial macrodilution technique; assay type: functional; details: NCIM-1196, 20 h
[14] = system: Aspergillus niger; assay: Fungicidal activity against Aspergillus niger NCIM-1196 after 48 to 72 hrs by two fold serial macrodilution technique; assay type: functional; method in brief: as §2
[15] = system: Cryptococcus neoformans; assay: Antimicrobial activity against Cryptococcus neoformans NCIM-3378 after 20 hrs by two fold serial macrodilution technique; assay type: functional; details: NCIM-3378, 20 h
[16] = system: Cryptococcus neoformans; assay: Fungicidal activity against Cryptococcus neoformans NCIM-3378 after 48 to 72 hrs by two fold serial macrodilution technique; assay type: functional; method in brief: as §2
[17] = system: HeLa; assay: Cytotoxicity against human HeLa cells by SRB method; assay type: cell-based
Method in brief: (§3)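 SRB colorimetric growth assay. IC50, in µM, was the concentration inhibiting cell growth by 50% relative to untreated control cells. Runs were in triplicate in three independent experiments, with means reported. The positive control was doxorubicin.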

[18] = system: MCF7; assay: Cytotoxicity against human MCF7 cells by SRB method; assay type: cell-based; method in brief: as §3

O=C1CSC(c2ccccc2)N1c1ccc(Cl)cc1O (configuration not stated)
MIC [1]: 60 µg/mL (≈ 196 µM) | MBC [2]: 85 µg/mL (≈ 278 µM) | MIC [3]: 25 µg/mL (≈ 81.8 µM) | MBC [4]: 40 µg/mL (≈ 131 µM) | MIC [5]: 65 µg/mL (≈ 213 µM) | MBC [6]: 125 µg/mL (≈ 409 µM) | MIC [7]: 55 µg/mL (≈ 180 µM) | MBC [8]: 120 µg/mL (≈ 392 µM) | MIC [9]: 60 µg/mL (≈ 196 µM) | MFC [10]: 115 µg/mL (≈ 376 µM) | MIC [11]: 80 µg/mL (≈ 262 µM) | MFC [12]: 115 µg/mL (≈ 376 µM) | MIC [13]: 90 µg/mL (≈ 294 µM) | MFC [14]: 120 µg/mL (≈ 392 µM) | MIC [15]: 70 µg/mL (≈ 229 µM) | MFC [16]: 125 µg/mL (≈ 409 µM) | IC50 [17]: 63.7 µM | IC50 [18]: 56.8 µM

O=C1CSC(c2ccc([N+](=O)[O-])cc2)N1c1ccc(Cl)cc1O (configuration not stated)
MIC [1]: 100 µg/mL (≈ 285 µM) | MBC [2]: 140 µg/mL (≈ 399 µM) | MIC [3]: 85 µg/mL (≈ 242 µM) | MBC [4]: 140 µg/mL (≈ 399 µM) | MIC [5]: 90 µg/mL (≈ 257 µM) | MBC [6]: 155 µg/mL (≈ 442 µM) | MIC [7]: 80 µg/mL (≈ 228 µM) | MBC [8]: 135 µg/mL (≈ 385 µM) | MIC [9]: 95 µg/mL (≈ 271 µM) | MFC [10]: 155 µg/mL (≈ 442 µM) | MIC [11]: 75 µg/mL (≈ 214 µM) | MFC [12]: 135 µg/mL (≈ 385 µM) | MIC [13]: 100 µg/mL (≈ 285 µM) | MFC [14]: 160 µg/mL (≈ 456 µM) | MIC [15]: 90 µg/mL (≈ 257 µM) | MFC [16]: 135 µg/mL (≈ 385 µM) | IC50 [17]: 52.2 µM | IC50 [18]: 41 µM

O=C1CSC(c2ccc(Cl)cc2Cl)N1c1ccc(Cl)cc1O (configuration not stated)
MIC [1]: 80 µg/mL (≈ 214 µM) | MBC [2]: 160 µg/mL (≈ 427 µM) | MIC [3]: 90 µg/mL (≈ 240 µM) | MBC [4]: 160 µg/mL (≈ 427 µM) | MIC [5]: 70 µg/mL (≈ 187 µM) | MBC [6]: 150 µg/mL (≈ 400 µM) | MIC [7]: 75 µg/mL (≈ 200 µM) | MBC [8]: 155 µg/mL (≈ 414 µM) | MIC [9]: 90 µg/mL (≈ 240 µM) | MFC [10]: 160 µg/mL (≈ 427 µM) | MIC [11]: 85 µg/mL (≈ 227 µM) | MFC [12]: 140 µg/mL (≈ 374 µM) | MIC [13]: 70 µg/mL (≈ 187 µM) | MFC [14]: 145 µg/mL (≈ 387 µM) | MIC [15]: 100 µg/mL (≈ 267 µM) | MFC [16]: 150 µg/mL (≈ 400 µM) | IC50 [17]: 49.5 µM | IC50 [18]: 48.4 µM

O=C1CSC(c2ccc(Cl)cc2)N1c1ccc(Cl)cc1O (configuration not stated)
MIC [1]: 25 µg/mL (≈ 73.5 µM) | MBC [2]: 45 µg/mL (≈ 132 µM) | MIC [3]: 20 µg/mL (≈ 58.8 µM) | MBC [4]: 45 µg/mL (≈ 132 µM) | MIC [5]: 50 µg/mL (≈ 147 µM) | MBC [6]: 165 µg/mL (≈ 485 µM) | MIC [7]: 65 µg/mL (≈ 191 µM) | MBC [8]: 155 µg/mL (≈ 456 µM) | MIC [9]: 70 µg/mL (≈ 206 µM) | MFC [10]: 160 µg/mL (≈ 470 µM) | MIC [11]: 90 µg/mL (≈ 265 µM) | MFC [12]: 155 µg/mL (≈ 456 µM) | MIC [13]: 65 µg/mL (≈ 191 µM) | MFC [14]: 165 µg/mL (≈ 485 µM) | MIC [15]: 95 µg/mL (≈ 279 µM) | MFC [16]: 160 µg/mL (≈ 470 µM) | IC50 [17]: 64.4 µM | IC50 [18]: 56.2 µM
